Results taken from ChEMBL document CHEMBL1817554, “Design of HIV-1 protease inhibitors with C3-substituted hexahydrocyclopentafuranyl urethanes as P2-ligands: synthesis, biological evaluation, and protein-ligand X-ray crystal structure” (J Med Chem, 2011).
pIC50, pKi: −log10 of the molar value.

molecular target: Protease (Human immunodeficiency virus 1, UniProt Q9YQ12); test: Inhibition of Human immunodeficiency virus 1 protease assessed as release of fluorescent N-terminal tripeptide using fluorogenic substrate by continuous fluorometric assay
Sequence (Q9YQ12 whole entry): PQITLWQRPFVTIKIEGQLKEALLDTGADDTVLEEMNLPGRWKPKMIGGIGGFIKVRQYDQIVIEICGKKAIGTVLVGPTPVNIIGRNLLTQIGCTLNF

SMILES | pKi
COc1ccc(S(=O)(=O)N(CC(C)C)C[C@@H](O)[C@H](Cc2ccccc2)NC(=O)O[C@@H]2C[C@@H]3C(=O)CO[C@@H]3C2)cc1 | 9.02
COc1ccc(S(=O)(=O)N(CC(C)C)C[C@@H](O)[C@H](Cc2ccccc2)NC(=O)O[C@@H]2C[C@@H]3[C@H](O)CO[C@@H]3C2)cc1 | 10.11
CC(C)CN(C[C@@H](O)[C@H](Cc1ccccc1)NC(=O)O[C@@H]1C[C@@H]2[C@H](O)CO[C@@H]2C1)S(=O)(=O)c1ccc(N)cc1 | 10.10
CC(C)CN(C[C@@H](O)[C@H](Cc1ccccc1)NC(=O)O[C@@H]1C[C@@H]2[C@H](O)CO[C@@H]2C1)S(=O)(=O)c1ccc(CO)cc1 | 10.22
COc1ccc(S(=O)(=O)N(CC(C)C)C[C@@H](O)[C@H](Cc2ccccc2)NC(=O)O[C@@H]2C[C@@H]3[C@H](OC)CO[C@@H]3C2)cc1 | 9.41
CC(C)CN(C[C@@H](O)[C@H](Cc1ccccc1)NC(=O)O[C@@H]1C[C@@H]2[C@@H](O)CO[C@@H]2C1)S(=O)(=O)c1ccc(N)cc1 | 11.22
COc1ccc(S(=O)(=O)N(CC(C)C)C[C@@H](O)[C@H](Cc2ccccc2)NC(=O)O[C@@H]2C[C@@H]3[C@@H](OC)CO[C@@H]3C2)cc1 | 11.22
COc1ccc(S(=O)(=O)N(CC(C)C)C[C@@H](O)[C@H](Cc2ccccc2)NC(=O)O[C@@H]2C[C@@H]3[C@H](C)CO[C@@H]3C2)cc1 | 9.80
COc1ccc(S(=O)(=O)N(CC(C)C)C[C@@H](O)[C@H](Cc2ccccc2)NC(=O)O[C@@H]2C[C@@H]3[C@@H](C)CO[C@@H]3C2)cc1 | 10.77
COc1ccc(S(=O)(=O)N(CC(C)C)C[C@@H](O)[C@H](Cc2ccccc2)NC(=O)O[C@@H]2C[C@@H]3[C@H](N(C)C)CO[C@@H]3C2)cc1 | 7.90

test system: Human immunodeficiency virus 1; test: Antiviral activity against wild type Human immunodeficiency virus 1 ERS104pre infected in PHA-stimulated human PBMC assessed as inhibition of p24 Gag protein production; assay type: functional, organism-based
Outline: (§1)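 PHA-stimulated PBMCs served as target cells, and inhibition of p24 Gag protein production was the end point. Fold change was taken against the wild-type HIV-1ERS104pre IC50. Each assay was run in duplicate or triplicate. Values are means (±1 standard deviation) from three independent experiments.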

SMILES | pIC50
COc1ccc(S(=O)(=O)N(CC(C)C)C[C@@H](O)[C@H](Cc2ccccc2)NC(=O)O[C@@H]2C[C@@H]3[C@@H](O)CO[C@@H]3C2)cc1 | 8.54
COc1ccc(S(=O)(=O)N(CC(C)C)C[C@@H](O)[C@H](Cc2ccccc2)NC(=O)O[C@@H]2C[C@@H]3[C@H](O)CO[C@@H]3C2)cc1 | 7.70

test system: Human immunodeficiency virus 1; test: Antiviral activity against multidrug-resistant Human immunodeficiency virus 1 subtype B harboring protease L10I, L33I, M36I, M46I, F53L, K55R, I62 V, L63P, A71 V, G73S, V82A, L90M, I93L mutation infected in PHA-stimulated human PBMC assessed as inhibition of p24 Gag protein production; assay type: functional, organism-based; outline: as §1

SMILES | pIC50
CC(C)CN(C[C@@H](O)[C@H](Cc1ccccc1)NC(=O)O[C@H]1CCOC1)S(=O)(=O)c1ccc(N)cc1 | 6.03
COc1ccc(S(=O)(=O)N(CC(C)C)C[C@@H](O)[C@H](Cc2ccccc2)NC(=O)O[C@@H]2C[C@@H]3[C@@H](O)CO[C@@H]3C2)cc1 | 7.54
COc1ccc(S(=O)(=O)N(CC(C)C)C[C@@H](O)[C@H](Cc2ccccc2)NC(=O)O[C@@H]2C[C@@H]3[C@H](O)CO[C@@H]3C2)cc1 | < 6.00

test system: Human immunodeficiency virus 1; test: Antiviral activity against multidrug-resistant Human immunodeficiency virus 1 MDR/C harboring protease L10I, I15 V, K20R, L24I, M36I, M46L, I54V, I62 V, L63P, K70Q, V82A, L89 M mutation infected in PHA-stimulated human PBMC assessed as inhibition of p24 Gag protein production; assay type: functional, organism-based; outline: as §1

SMILES | pIC50
CC(C)CN(C[C@@H](O)[C@H](Cc1ccccc1)NC(=O)O[C@H]1CCOC1)S(=O)(=O)c1ccc(N)cc1 | 6.59
COc1ccc(S(=O)(=O)N(CC(C)C)C[C@@H](O)[C@H](Cc2ccccc2)NC(=O)O[C@@H]2C[C@@H]3[C@@H](O)CO[C@@H]3C2)cc1 | 7.66
COc1ccc(S(=O)(=O)N(CC(C)C)C[C@@H](O)[C@H](Cc2ccccc2)NC(=O)O[C@@H]2C[C@@H]3[C@H](O)CO[C@@H]3C2)cc1 | < 6.00

test system: Human immunodeficiency virus 1; test: Antiviral activity against multidrug-resistant Human immunodeficiency virus 1 MDR/G harboring protease L10I, V11I, T12E, I15 V, L19I, R41K, M46L, L63P, A71T, V82A, L90 M mutation infected in PHA-stimulated human PBMC assessed as inhibition of p24 Gag protein production; assay type: functional, organism-based; outline: as §1

SMILES | pIC50
CC(C)CN(C[C@@H](O)[C@H](Cc1ccccc1)NC(=O)O[C@H]1CCOC1)S(=O)(=O)c1ccc(N)cc1 | 6.42
COc1ccc(S(=O)(=O)N(CC(C)C)C[C@@H](O)[C@H](Cc2ccccc2)NC(=O)O[C@@H]2C[C@@H]3[C@@H](O)CO[C@@H]3C2)cc1 | 8.35
COc1ccc(S(=O)(=O)N(CC(C)C)C[C@@H](O)[C@H](Cc2ccccc2)NC(=O)O[C@@H]2C[C@@H]3[C@H](O)CO[C@@H]3C2)cc1 | 6.57

test system: Human immunodeficiency virus 1; test: Antiviral activity against multidrug-resistant Human immunodeficiency virus 1 MDR/TM harboring protease L10I, K14R, R41K, M46L, I54V, L63P, A71V, V82A, L90M, I93L mutation infected in PHA-stimulated human PBMC assessed as inhibition of p24 Gag protein production; assay type: functional, organism-based; outline: as §1

SMILES | pIC50
CC(C)CN(C[C@@H](O)[C@H](Cc1ccccc1)NC(=O)O[C@H]1CCOC1)S(=O)(=O)c1ccc(N)cc1 | 6.72
COc1ccc(S(=O)(=O)N(CC(C)C)C[C@@H](O)[C@H](Cc2ccccc2)NC(=O)O[C@@H]2C[C@@H]3[C@@H](O)CO[C@@H]3C2)cc1 | 8.51
COc1ccc(S(=O)(=O)N(CC(C)C)C[C@@H](O)[C@H](Cc2ccccc2)NC(=O)O[C@@H]2C[C@@H]3[C@H](O)CO[C@@H]3C2)cc1 | 7.39

test system: Human immunodeficiency virus 1; test: Ratio of IC50 for Human immunodeficiency virus 1 MDR/B to IC50 for wild-type Human immunodeficiency virus 1 ERS104pre; assay type: functional

SMILES | Ratio IC50
CC(C)CN(C[C@@H](O)[C@H](Cc1ccccc1)NC(=O)O[C@H]1CCOC1)S(=O)(=O)c1ccc(N)cc1 | 31

test system: Human immunodeficiency virus 1; test: Ratio of IC50 for Human immunodeficiency virus 1 MDR/C to IC50 for wild-type Human immunodeficiency virus 1 ERS104pre; assay type: functional

SMILES | Ratio IC50
CC(C)CN(C[C@@H](O)[C@H](Cc1ccccc1)NC(=O)O[C@H]1CCOC1)S(=O)(=O)c1ccc(N)cc1 | 9

test system: Human immunodeficiency virus 1; test: Ratio of IC50 for Human immunodeficiency virus 1 MDR/G to IC50 for wild-type Human immunodeficiency virus 1 ERS104pre; assay type: functional
Outline: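 Antiviral IC50s measured against each multidrug-resistant clinical isolate and wild-type HIV-1ERS104pre in PHA-stimulated PBMCs as target cells, with inhibition of p24 Gag production as the end point. The fold change is the isolate IC50 divided by the wild-type IC50. Assays were run in duplicate or triplicate; values are means (±1 SD) of three independent experiments.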

SMILES | Ratio IC50
CC(C)CN(C[C@@H](O)[C@H](Cc1ccccc1)NC(=O)O[C@H]1CCOC1)S(=O)(=O)c1ccc(N)cc1 | 12

test system: Human immunodeficiency virus 1; test: Ratio of IC50 for Human immunodeficiency virus 1 MDR/TM to IC50 for wild-type Human immunodeficiency virus 1 ERS104pre; assay type: functional

SMILES | Ratio IC50
CC(C)CN(C[C@@H](O)[C@H](Cc1ccccc1)NC(=O)O[C@H]1CCOC1)S(=O)(=O)c1ccc(N)cc1 | 6

test system: Human immunodeficiency virus 1; test: Antiviral activity against Human immunodeficiency virus 1 LAI infected in human MT2 cells by MTT assay

SMILES | pIC50
COc1ccc(S(=O)(=O)N(CC(C)C)C[C@@H](O)[C@H](Cc2ccccc2)NC(=O)O[C@@H]2C[C@@H]3[C@@H](O)CO[C@@H]3C2)cc1 | 8.54
COc1ccc(S(=O)(=O)N(CC(C)C)C[C@@H](O)[C@H](Cc2ccccc2)NC(=O)O[C@@H]2C[C@@H]3C(=O)CO[C@@H]3C2)cc1 | 7.85
COc1ccc(S(=O)(=O)N(CC(C)C)C[C@@H](O)[C@H](Cc2ccccc2)NC(=O)O[C@@H]2C[C@@H]3[C@H](O)CO[C@@H]3C2)cc1 | 8.15
CC(C)CN(C[C@@H](O)[C@H](Cc1ccccc1)NC(=O)O[C@@H]1C[C@@H]2[C@H](O)CO[C@@H]2C1)S(=O)(=O)c1ccc(N)cc1 | 7.60
CC(C)CN(C[C@@H](O)[C@H](Cc1ccccc1)NC(=O)O[C@@H]1C[C@@H]2[C@H](O)CO[C@@H]2C1)S(=O)(=O)c1ccc(CO)cc1 | 7.72
COc1ccc(S(=O)(=O)N(CC(C)C)C[C@@H](O)[C@H](Cc2ccccc2)NC(=O)O[C@@H]2C[C@@H]3[C@H](OC)CO[C@@H]3C2)cc1 | 7.43
CC(C)CN(C[C@@H](O)[C@H](Cc1ccccc1)NC(=O)O[C@@H]1C[C@@H]2[C@@H](O)CO[C@@H]2C1)S(=O)(=O)c1ccc(N)cc1 | 7.44
COc1ccc(S(=O)(=O)N(CC(C)C)C[C@@H](O)[C@H](Cc2ccccc2)NC(=O)O[C@@H]2C[C@@H]3[C@@H](OC)CO[C@@H]3C2)cc1 | 8.47
COc1ccc(S(=O)(=O)N(CC(C)C)C[C@@H](O)[C@H](Cc2ccccc2)NC(=O)O[C@@H]2C[C@@H]3[C@H](C)CO[C@@H]3C2)cc1 | 7.60
